The species entered for assay [1] is Cavia porcellus. The experiment in a line: Tested for agonist or antagonist properties in guinea pig ileum by (GPI) assay.
The species entered for assay [2] is Cavia porcellus. Briefly: Tested for agonist or antagonist properties in guinea pig ileum a (GPI) assay. The assay is classed as functional, organism-based.
The next assay has as its target Mu-type opioid receptor (Homo sapiens, UniProt P35372). Briefly: Binding affinity towards cloned human Opioid receptor mu 1 in CHO cell membranes. The format is cell-based. The gist of the method:
(§1)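 Membranes from CHO cells stably expressing cloned human µ, δ or κ receptors in 50 mM Tris-HCl pH 7.8 with EGTA, MgCl2 and protease inhibitors. 50-100 µg protein with 1.0 nM [3H]diprenorphine, 60 min at room temperature. Filtered on PEI/BSA-treated GF/B and counted by scintillation. Nonspecific binding with 10 µM naloxone. Four-parameter one-site fit, Ki by Cheng-Prusoff.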

Assay [3] addresses T1, Kappa-type opioid receptor (Homo sapiens, UniProt P41145). Briefly: Binding affinity towards cloned human Opioid receptor kappa 1 in CHO cell membranes. The format is cell-based.
The target of assay [4] is T2, Delta-type opioid receptor (Homo sapiens, UniProt P41143). The experiment in a line: (§2) Binding affinity towards cloned human Opioid receptor delta 1 in CHO cell membranes. The assay is classed as cell-based. The gist of the method: as §1
Assay [5] is described as follows: Antagonist activity determined in the [35S]GTP-gamma-S, binding assay relative to 50 nM U50,488. The format is functional.
The target of assay [6] is T1, Kappa-type opioid receptor. Briefly: Human Opioid receptor kappa 1 mediated stimulation of [35S]- GTPgammaS binding in CHO cells (Agonist potency). The assay is classed as cell-based. Summed up: (§3)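 κ-expressing CHO membranes (50-150 µg) in 50 mM Tris HCl pH 7.8 with 80-100 pM [35S]GTPγS, 30 µM GDP, 100 mM NaCl and 5.0 mM MgCl2, 1 h at 30 °C. Filtered and counted. Agonist concentration series gave EC50 by nonlinear regression. Maximal response at 10 µM expressed relative to U50,488 set as 100%.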

Assay [7] deals with T1, Kappa-type opioid receptor. The experiment in a line: Binding affinity of Opioid receptor kappa 1 to cloned human opioid receptor in CHO cell membrane. The format is cell-based. Summed up:
as §1

Assay [8] can be described thus: Antagonist activity determined in the [35S]GTP-gamma-S, binding assay relative to 25 nM [D-Ala3] Dyn A (1-11)-NH2. The format is functional.
Assay [9] is filed under the species Cavia porcellus. The experiment in a line: Antagonist activity determined in the guinea pig assay against [D-Ala3] Dyn A (1-11)-NH2 at 1 uM. The format is functional. The gist of the method: (§4)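 Electrically stimulated guinea pig ileum. Antagonist held at a fixed concentration of 1 µM. IC50 of the reference agonist (U50,488 or [D-Ala3]Dyn A(1-11)-NH2, as the line names) was measured with and without antagonist. Ke was calculated from the shift.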

The species named for assay [10] is Cavia porcellus. Briefly: Antagonist activity determined in the guinea pig assay against U50,488 at 1 uM. The assay is classed as functional. The gist of the method: as §4
The target of assay [11] is T1, Kappa-type opioid receptor. Briefly: Binding affinity at Opioid receptor kappa 1 by to cloned human opioid receptors expressed in CHO cell membranes. Summed up: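 Membranes from CHO cells stably expressing cloned human κ receptor; 50-100 µg protein in 50 mM Tris-HCl pH 7.8 with EGTA, MgCl2 and protease inhibitors. […] Nonspecific binding with 10 µM naloxone. Filtration and scintillation counting; Ki by Cheng-Prusoff.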

The target in assay [12] is T2, Delta-type opioid receptor. Described as §2. The assay is classed as cell-based. Summed up:
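Membranes from CHO cells stably expressing cloned human δ receptor; 50-100 µg protein. […] Nonspecific binding with 10 µM naloxone. Filter-bound counts; Ki via Cheng-Prusoff from a one-site fit.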
The source holds these as a separate data set.

Assay [13] in a line: Tested for maximum agonist response at concentration 10 uM, relative to that with standard agonist U50,488. The format is functional. Summed up:
as §3

For assay [14], the species on record is Cavia porcellus. The experiment in a line: Tested for antagonist activity in guinea pig ileum by (GPI) assay. The assay is classed as functional, organism-based. The gist of the method: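 Electrically evoked contractions of guinea pig ileum. Ke calculated from IC50 of reference agonist (U50,488 or [D-Ala3]Dyn A(1-11)-NH2), measured with and without a fixed concentration of antagonist.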

Assay [15] concerns the target T1, Kappa-type opioid receptor. Briefly: Human kOpioid receptor kappa 1 mediated stimulation of [35S]- GTPgammaS binding in CHO cells (Agonist potency). The format is cell-based. The gist of the method:
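Human κ-CHO membranes (50-150 µg) with 80-100 pM [35S]GTPγS, 30 µM GDP and 100 mM NaCl in Tris-HCl pH 7.8; 1 h at 30 °C, then filtration and counting. EC50 from a nonlinear fit of an agonist concentration series. Maximal response at 10 µM expressed relative to U50,488 (100%).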

This note sets out measurements from ChEMBL document CHEMBL1133465, “[Pro(3)]Dyn A(1-11)-NH(2): a dynorphin analogue with high selectivity for the kappa opioid receptor” (J Med Chem, 2000).

T2 sequence (P41143 whole entry): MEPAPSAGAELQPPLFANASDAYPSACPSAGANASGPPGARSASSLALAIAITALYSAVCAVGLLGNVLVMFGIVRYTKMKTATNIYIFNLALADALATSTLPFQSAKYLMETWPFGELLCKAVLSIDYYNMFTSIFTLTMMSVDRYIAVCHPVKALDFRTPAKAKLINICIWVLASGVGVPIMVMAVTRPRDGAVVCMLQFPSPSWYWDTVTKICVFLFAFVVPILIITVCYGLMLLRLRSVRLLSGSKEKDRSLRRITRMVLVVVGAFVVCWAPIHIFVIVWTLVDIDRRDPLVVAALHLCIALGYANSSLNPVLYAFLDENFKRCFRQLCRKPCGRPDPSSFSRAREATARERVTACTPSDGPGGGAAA
Mu-type opioid receptor, sequence (P35372 whole entry): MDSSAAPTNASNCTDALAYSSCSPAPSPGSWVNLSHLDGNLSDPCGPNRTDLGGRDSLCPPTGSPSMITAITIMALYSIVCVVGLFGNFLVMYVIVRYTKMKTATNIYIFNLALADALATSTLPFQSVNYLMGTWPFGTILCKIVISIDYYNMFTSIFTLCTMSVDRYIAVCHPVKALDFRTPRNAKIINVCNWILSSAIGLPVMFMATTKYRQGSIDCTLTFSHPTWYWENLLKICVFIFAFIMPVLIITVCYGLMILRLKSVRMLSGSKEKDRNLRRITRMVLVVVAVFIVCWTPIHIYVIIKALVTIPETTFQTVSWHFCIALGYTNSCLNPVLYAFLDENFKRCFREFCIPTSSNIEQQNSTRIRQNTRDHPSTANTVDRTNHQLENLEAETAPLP
T1 sequence (P41145 whole entry): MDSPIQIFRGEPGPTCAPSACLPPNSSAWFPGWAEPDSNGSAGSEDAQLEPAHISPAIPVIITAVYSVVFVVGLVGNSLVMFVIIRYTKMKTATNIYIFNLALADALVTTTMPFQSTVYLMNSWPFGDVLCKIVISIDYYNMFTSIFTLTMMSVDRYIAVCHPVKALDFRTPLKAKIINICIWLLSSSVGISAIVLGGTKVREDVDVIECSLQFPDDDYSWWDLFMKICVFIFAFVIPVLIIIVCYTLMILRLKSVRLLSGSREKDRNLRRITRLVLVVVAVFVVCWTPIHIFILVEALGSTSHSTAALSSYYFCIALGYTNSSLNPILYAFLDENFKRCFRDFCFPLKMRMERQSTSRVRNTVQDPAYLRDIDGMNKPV

As to `CC[C@H](C)[C@H](NC(=O)[C@H](CCCN=C(N)N)NC(=O)[C@H](CCCN=C(N)N)NC(=O)[C@H](CC(C)C)NC(=O)[C@H](Cc1ccccc1)NC(=O)[C@@H](C)NC(=O)CNC(=O)[C@@H](N)Cc1ccc(O)cc1)C(=O)N[C@@H](CCCN=C(N)N)C(=O)N1CCC[C@H]1C(=O)N[C@@H](CCCCN)C(N)=O`, in the assay listed under Cavia porcellus [1], the IC50 came to 2.38 nM.
`CCC[C@H](NC(=O)[C@H](Cc1ccccc1)NC(=O)CNC(=O)CNC(=O)[C@H](Cc1ccc(O)cc1)NCc1ccccc1)C(=O)N[C@@H](CCCN=C(N)N)C(=O)N[C@@H](CCCN=C(N)N)C(=O)N[C@H](C(=O)N[C@@H](CCCN=C(N)N)C(=O)N1CCCC1C(=O)N[C@@H](CCCCN)C(N)=O)[C@@H](C)CC` (stereo in doubt) yielded an IC50 in the assay filed under Cavia porcellus [2] of 990 nM.
Turning to `CC[C@H](C)[C@H](NC(=O)[C@H](CCCNC(=N)N)NC(=O)[C@H](CCCNC(=N)N)NC(=O)[C@H](CC(C)C)NC(=O)[C@H](Cc1ccccc1)NC(=O)CNC(=O)[C@@H]1CCCN1C(=O)[C@@H](N)Cc1ccc(O)cc1)C(=O)N[C@@H](CCCNC(=N)N)C(=O)N1CCC[C@H]1C(=O)N[C@@H](CCCCN)C(N)=O`, the values for the Ki (at Mu-type opioid receptor; in assay [3]; in [4]) were 3200 nM, 94 nM and 6800 nM, respectively. Besides, the IC50 in [5] stood at 760 nM.
Take `CC[C@H](C)[C@H](NC(=O)[C@H](CCCNC(=N)N)NC(=O)[C@H](CCCNC(=N)N)NC(=O)[C@H](CC(C)C)NC(=O)[C@H](Cc1ccccc1)NC(=O)[C@@H](C)NC(=O)CNC(=O)[C@@H](N)Cc1ccc(O)cc1)C(=O)N[C@@H](CCCNC(=N)N)C(=O)N1CCC[C@H]1C(=O)N[C@@H](CCCCN)C(N)=O`: the EC50 in [6] was determined as 6.1 nM. Besides, the Ki on Mu-type opioid receptor is 67 nM; in assay [3] it was 0.15 nM.
In the case of `CC[C@@H](C)[C@@H](NC(=O)CNC(=O)[C@@H](N)Cc1ccc(O)cc1)C(=O)N[C@@H](Cc1ccccc1)C(=O)N[C@@H](CC(C)C)C(=O)N[C@@H](CCCN=C(N)N)C(=O)N[C@@H](CCCN=C(N)N)C(=O)N[C@H](C(=O)N[C@@H](CCCN=C(N)N)C(=O)N1CCC[C@H]1C(=O)N[C@@H](CCCCN)C(N)=O)[C@@H](C)CC`, the affinity in assay [7], expressed as Ki, was 55 nM.
As to `Oc1ccc2c3c1O[C@H]1c4[nH]c5c(c4C[C@@]4(O)[C@@H](C2)N(CC2CC2)CC[C@]314)C[C@@]1(O)[C@H]2Cc3ccc(O)c4c3[C@@]1(CCN2CC1CC1)[C@H]5O4` [NORBINALTORPHIMINE], the IC50 stood at 4.7 nM in assay [8] and 4.6 nM in [5]. Further, the Ke in the assay filed under Cavia porcellus [9] was found to be 0.572 nM; in the assay listed under Cavia porcellus [10] it was 0.357 nM.
Turning to `CC[C@H](C)[C@H](NC(=O)[C@H](CCCN=C(N)N)NC(=O)[C@H](CCCN=C(N)N)NC(=O)[C@H](CC(C)C)NC(=O)[C@H](Cc1ccccc1)NC(=O)[C@@H]1CCCN1C(=O)CNC(=O)[C@@H](N)Cc1ccc(O)cc1)C(=O)N[C@@H](CCCN=C(N)N)C(=O)N1CCC[C@H]1C(=O)N[C@@H](CCCCN)C(N)=O`, the IC50 in assay [8] stood at 1400 nM; in assay [5], 380 nM. In addition, the Ki on Mu-type opioid receptor was determined as 5700 nM; in assay [3] it was 2.7 nM; in assay [11], 7.5 nM; in assay [4], 8800 nM.
With `CC[C@H](C)[C@H](NC(=O)[C@H](CCCN=C(N)N)NC(=O)[C@H](CCCN=C(N)N)NC(=O)[C@H](CC(C)C)NC(=O)[C@H](Cc1ccccc1)NC(=O)CNC(=O)CNC(=O)[C@@H](N)Cc1ccc(O)cc1)C(=O)N[C@@H](CCCN=C(N)N)C(=O)N1CCC[C@H]1C(=O)N[C@@H](CCCCN)C(N)=O`, the Ki in [12] was found to be 2.9 nM; at Mu-type opioid receptor it was 7.6 nM; in assay [3] it was 0.074 nM. In assay [13], this molecule displayed a Max agonist response of 73%. The molecule further gave an IC50 in the assay listed under Cavia porcellus [14] of 0.376 nM. In assay [15], this molecule displayed an EC50 of 0.74 nM.
In the case of `CC[C@H](C)[C@H](NC(=O)[C@H](CCCN=C(N)N)NC(=O)[C@H](CCCN=C(N)N)NC(=O)[C@H](CC(C)C)NC(=O)[C@H](Cc1ccccc1)NC(=O)[C@H]1CCCN1C(=O)CNC(=O)[C@@H](N)Cc1ccc(O)cc1)C(=O)N[C@@H](CCCN=C(N)N)C(=O)N1CCC[C@H]1C(=O)N[C@@H](CCCCN)C(N)=O`, the Ki on Mu-type opioid receptor stood at 8300 nM; in [3], 160 nM; in assay [4], 7100 nM. Moreover, the IC50 in assay [5] was determined as 2200 nM.
For `CC[C@H](C)[C@H](NC(=O)[C@H](CCCN=C(N)N)NC(=O)[C@H](CCCN=C(N)N)NC(=O)[C@H](CC(C)C)NC(=O)[C@H](Cc1ccccc1)NC(=O)CNC(=O)[C@H]1CCCN1C(=O)[C@@H](N)Cc1ccc(O)cc1)C(=O)N[C@@H](CCCN=C(N)N)C(=O)N1CCC[C@H]1C(=O)N[C@@H](CCCCN)C(N)=O`, in that order: 1700 nM, 65 nM, 3900 nM and 940 nM.
